Bioassay records: PubChem BioAssay, several laboratories
AI-2 QS modul: modulates the Vibrio harveyi AI-2 quorum sensing system. Vibrio harveyi JMH597 AI-2 luminescence/OD600 ratio, 9 h; active compounds read low; strain lacks LuxN and CqsS sensors; 0 = neutral-control median. activity change, % at 7.5 µM. actives 0.4% (n = 300,000); in the data active = activity change below about -75%, passing the limit was not always enough; inconclusive = no clear call, values can overlap the other calls;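 also: luminescence divided by OD600 gain over 9 h not by final OD600 alone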
GSK3A inh: human GSK-3 alpha kinase inhibition | P49840 | ADP-Glo luminescence, 60 min | inhibition, % at 10 µM | actives 0.1% (n = 320,000) | AID 2650;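 active = more than half of replicates show inhibition above 20%; inconclusive = some but at most half of replicates above 20% inhibition; inactive = no replicate shows inhibition above 20%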;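 also: GST-tagged GSK-3 alpha with peptide substrate and 25 µM ATP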
PolyA inhibitor: yeast polyadenylation inhibition; S. cerevisiae SKY197-pL101 polyadenylation reporter, beta-gal luminescence; efflux-impaired pdr1/pdr3 knockout yeast; score 100 = 6 SD above DMSO; activity score, % at 12 µM; actives 0.02% (n = 300,000); AID 1875;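 active = lowest replicate activity score at least 50, where 100 means six control SD above control mean; inconclusive = lowest score under 50 but half or more replicates reach 50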;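 also: yeast exposed to compound for 9 h at 30 °C; higher score means more reporter readthrough which indicates perturbed polyadenylation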
CR mimetic SO: lowers age-related superoxide in aged yeast cells | S. cerevisiae aged cells, superoxide DHE fluorescence; active compounds read low | superoxide response (% of plate mean), % at 10 µM | actives 0.18% (n = 330,000) | AID 2690;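 active = superoxide response under a set limit, about three screen SD below normal, cut at about 65% in these data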;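 also: yeast aged for seven days with compound at 30 °C before DHE staining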
STK33 inh: blocks human STK33 kinase activity; Q9BYT3; purified STK33, MBP phosphorylation, ADP-Glo luminescence; inhibition, % at 10 µM; actives 0.073% (n = 320,000); AID 2661;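 active = inhibition at or above 25%, using the most active replicate where run in duplicate; inactive = inhibition below 25%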
Target sequence (Q9BYT3 whole entry, looked up): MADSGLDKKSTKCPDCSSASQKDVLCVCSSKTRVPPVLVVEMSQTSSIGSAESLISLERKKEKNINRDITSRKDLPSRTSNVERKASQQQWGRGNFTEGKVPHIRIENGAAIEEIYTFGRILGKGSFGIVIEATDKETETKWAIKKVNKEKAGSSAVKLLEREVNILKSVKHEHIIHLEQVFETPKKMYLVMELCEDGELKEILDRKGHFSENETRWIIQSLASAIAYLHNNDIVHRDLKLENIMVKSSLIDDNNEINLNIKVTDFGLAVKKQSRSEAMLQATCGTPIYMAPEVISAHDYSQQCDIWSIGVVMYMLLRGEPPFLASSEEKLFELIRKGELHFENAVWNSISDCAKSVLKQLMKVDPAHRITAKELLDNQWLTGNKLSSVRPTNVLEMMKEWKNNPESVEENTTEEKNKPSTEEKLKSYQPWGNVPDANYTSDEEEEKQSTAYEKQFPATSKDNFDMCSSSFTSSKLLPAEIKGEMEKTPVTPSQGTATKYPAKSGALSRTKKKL
GSK3B inh: blocks human GSK3beta kinase activity. P49841. GST-GSK3beta kinase, ADP-Glo luminescence, 60 min; active compounds read low. activity score (negative = inhibition), % at 10 µM. actives 0.038% (n = 300,000);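 active = more than half of replicate wells score below -50%, meaning over 50% inhibition versus plate controls; inconclusive = some replicates but at most half score below -50%; inactive = no replicate scores below -50%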
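Assay system: GST-fused GSK3beta enzyme, cell-free / Medium: Tris pH 7.5 buffer with MgCl2, DTT, BSA, heparin / Also added: peptide substrate plus 25 µM ATP (final) / Compound: 10 µM single point / Timing: kinase reaction with compound 60 min at room temperature / Detection: ADP-Glo luminescence / Benchmarks: DMSO neutral wells and GW8510 at 20 µM as positive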
Each line names hits and unclear results; the compound was inactive in the other large screens; ! = not confirmed by another sample. Hits are enriched below; roughly 0.72% of the tested compounds scored in any of these assays.

C/C(=N/Nc1ccnc2cc(Cl)ccc12)c1ccc(O)cc1	STK33 inh 32
Cc1cccc(NC(=O)CSCC(=O)Nc2ccccc2C(=O)NC2CC2)c1	none
CC(CC(=O)Nc1ncc([N+](=O)[O-])s1)c1ccccc1 (stereo not given)	GSK3A inh 52 (no result: PolyA inhibitor)
O=C(/C=C/Sc1ccccc1)c1ccc(Cl)cc1	none
COc1ccccc1/C=C/C(=O)NCC(=O)N/N=C/c1ccc(C)o1	none
CN1CCN(c2nc(-c3ccccc3O)nc3ccccc23)CC1	STK33 inh 32
C#CCOCCOCCOCCNc1nc(N2CCN(C(=O)CCCCCCCCCCNC(=O)[C@H]([C@@H](C)CC)n3cc(CCCCN=C(N)N)nn3)CC2)nc(N2CCN(C(=O)CCCCCCCCCCNC(=O)[C@H](CCCCN)n3cc(C[C@@H](C)CC)nn3)CC2)n1	STK33 inh 30 (no result: AI-2 QS modul, PolyA inhibitor, GSK3B inh)
O=C(NCCN1CCOCC1)/C(=C/c1ccco1)NC(=O)c1ccccc1	none
COc1ccc(COC(=O)Nc2cc3c(C(F)(F)F)nn(C)c3s2)cc1	AI-2 QS modul -77
COc1cc(/C=C2/CC/C(=C/c3ccc(O)c(OC)c3)C2=O)ccc1O	PolyA inhibitor 61
O=[N+]([O-])c1cccc(C2(O)COc3ccccc3O2)c1 (stereo not given)	none
COc1ccc(C(=O)NNC(=S)NC(=O)c2cccc([N+](=O)[O-])c2)cc1	AI-2 QS modul -85
COc1ccc(C(c2c(O)nc(SC)n(C)c2=O)c2c(O)nc(SC)n(C)c2=O)cc1O	AI-2 QS modul -89
CCOC(=O)c1sc(=S)n(Cc2ccccc2)c1N	AI-2 QS modul -86
COc1ccc(-c2noc3c2-c2nc(-c4cccc(C)c4)sc2CC3)cc1	none
O=C1NC(=S)N(c2cccc(Cl)c2)C12CCCCC2	none
CCOC(=O)c1nnn(-c2nonc2N)c1-c1ccc(OCC)cc1	GSK3A inh 50
CC(Sc1nnc(C2CC2)n1C1CC1)C(=O)c1ccc(F)cc1 (stereo not given)	none (no result: AI-2 QS modul, PolyA inhibitor, GSK3B inh)
Cc1cccc(C)c1NC(=O)Cn1nc(C)n2cccc2c1=O	none
c1ccc2[nH]c(SCc3cn4ccccc4n3)nc2c1	none
CCCCCCCCCCCCCCCCn1cc[n+](C)c1	AI-2 QS modul inconclusive, STK33 inh 27!
CN(C)C(=O)CNC(=O)CN1C(=O)NC2(CCCc3sccc32)C1=O (stereo not given)	none
COc1ccc(-n2c(C)cc(C(=O)CCl)c2C)cc1	AI-2 QS modul -87
COc1ccc(CCNC(=O)CSc2nc3[nH]ncc3c(=O)n2-c2ccccc2OC)cc1OC	GSK3A inh 75
O=C(CNC(=O)c1ccco1)OCc1ccc(Br)cc1	AI-2 QS modul -76
Cc1nc2ccc(S(=O)(=O)NCC(=O)NC(C)c3ccccc3)cc2s1 (stereo not given)	AI-2 QS modul -97
COc1ccc(NC(=O)CCNC(=O)Cn2cnc3ccccc3c2=O)cc1OC	none
N/C(=N\OC(=O)CCc1ccccc1)c1ccc(Br)cc1	none
Cc1cccc(OCc2nc(-c3ccc(Br)o3)no2)c1	AI-2 QS modul -78
O=[N+]([O-])c1cc(CN2CCN(c3cccc(C(F)(F)F)c3)CC2)c2cccnc2c1O	AI-2 QS modul -97
CN1CCN(C(c2cccnc2)c2ccc3cccnc3c2O)CC1 (stereo not given)	none
COc1ccc(CNc2ccc(Br)cc2)cc1	none
O=C(COC(=O)c1ccc([N+](=O)[O-])s1)NCc1ccccc1	none
CCOC(=O)c1cccc(NC(=O)Cn2cc3c(n2)CCC(C)C3)c1 (stereo not given)	AI-2 QS modul -77 (no result: GSK3A inh)
Nc1nc(Cl)nc2c1ncn2[C@H]1C[C@H](O)[C@@H](CO)O1	AI-2 QS modul -158
S=c1[nH]nc(C2CCCCC2)n1/N=C/C=C/c1ccccc1	AI-2 QS modul -92
O=C1COc2ccc(C(=O)COC(=O)Cc3ccc(F)cc3)cc2N1	AI-2 QS modul -82
O=CN(c1ccccc1)c1ccc2ccccc2c1	none
Cc1ccc2c(c1)COc1c3ccc(C(=O)N4CCCCC4)cc3nn1-2	none
COc1ccc2noc3c2c1C(=O)c1ccccc1-3	none
O=C(/C=C/c1cccs1)NC(=S)NNC(=O)c1ccccc1O	none
Cc1ccc(C(=O)c2coc3ccc(OCC(=O)O)cc23)cc1	GSK3A inh 89, GSK3B inh -72
Clc1cccc(CSc2ccc(-c3ccco3)nn2)c1	none
O=C(O)c1ccccc1C(=O)Nc1ccc(Oc2ccccc2)cc1	none
CCOC(=O)Cc1csc(NC(=O)Nc2cccc(OC)c2)n1	CR mimetic SO 59
Oc1ccc(Nc2nc(-c3ccccc3O)nc3ccccc23)cc1	STK33 inh 49
O=S(=O)(c1cccs1)N1CCN(CC(O)COC2CCCc3ccccc32)CC1 (stereo not given)	none
COc1cc(C2c3sc(=O)[nH]c3SC3C(=O)N(c4ccc(C)cc4)C(=O)C32)ccc1O (stereo not given)	STK33 inh 31
C[C@H](CO)N1C[C@H](C)[C@@H](CN(C)C(=O)Nc2ccc3c(c2)OCO3)Oc2ccc(NC(=O)Nc3ccc4c(c3)OCO4)cc2C1=O	none (no result: AI-2 QS modul, PolyA inhibitor, GSK3B inh)
CCCCCc1ccc(C2=NNC(=O)CC2)cc1	AI-2 QS modul -89
O=C(/C=C/c1cccs1)NC(=S)Nc1ccccc1	AI-2 QS modul -77
CCOc1ccc(-c2cccc(NC(=O)c3ccco3)c2)nn1	none
CC1(C)Oc2ccc3ccc(=O)oc3c2-c2cn[nH]c21	GSK3A inh 68
CC(=O)C1=C(O)C(=O)N(c2ccc(O)cc2)C1c1ccccc1Cl (stereo not given)	none
COc1ccc(OC)c(/C=N/Nc2nc(C)cc(=O)[nH]2)c1	none
COc1ccc(NC(=O)Cn2cnc3ccccc3c2=O)cc1OC	AI-2 QS modul -76
O=C(Nc1cccc2ccccc12)c1ccc([N+](=O)[O-])o1	AI-2 QS modul -128
NC1=NC(=O)/C(=C/c2cn(Cc3ccccc3)c3ccccc23)S1	none
CCCNC(=S)N1CC2(C)CN(C(=O)C(=O)OCC)CC(C)(C1)C2=O	none
CCOc1cccc(-c2c(C(=O)N/N=C(\C)c3ccncc3)nnn2-c2nonc2N)c1	GSK3A inh 69
C=CCOc1ccc(/C=C2\SC(N)=NC2=O)cc1OC	none
CN1CCN(C(c2ccc(Br)cc2)c2cc(Cl)c3cccnc3c2O)CC1 (stereo not given)	AI-2 QS modul -141
COCCSc1nnc(NC(=O)c2ccc(OC)c([N+](=O)[O-])c2)s1	PolyA inhibitor inconclusive
N#Cc1c2ccc(O)cc2n2ccccc12	STK33 inh 32
COc1ccccc1-c1nc(-c2ccccn2)no1	none
CCn1c(C)nc2cc(C(=O)NNC(=S)Nc3ccc(C)cc3)ccc21	none
